{"source": "ChEMBL document CHEMBL4196194", "about": "“De Novo Design of α-Helical Lipopeptides Targeting Viral Fusion Proteins: A Promising Strategy for Relatively Broad-Spectrum Antiviral Drug Discovery” (J Med Chem, 2018)", "key": {"[1]": {"test": "Drug distribution in acidic vesicles intracellular compartments of MDCK cells incubated for 1 hrs by LysoTracker Red DND-99 staining based confocal microscopy", "assay_type": "ADME, cell-based, Canis lupus familiaris", "settings": "dog", "procedure,_shortened": "(§1)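 MDCK cells were pre-stained with 100 nM LysoTracker Red for 1.5 h and washed. They were then given 5 μM NBD-labelled lipopeptide in phenol-red-free DF-12 at 37 °C, 5% CO2. Confocal imaging with a 20× objective was done at 10 min, 30 min, 1 h, 2 h and 4 h. Peptide was read in the FITC channel and acidic compartments in the red channel, with colocalization assessed on merged images.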"}, "[2]": {"tested_on": "Influenza A virus", "test": "Antiviral activity against Influenza A virus (A/Puerto Rico/8/1934(H1N1)) infected in HEK293T cells assessed as inhibition of viral replicon activity incubated for 30 hrs by dual-Glo luciferase assay", "assay_type": "functional, organism-based", "procedure,_shortened": "(§2)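 HEK293T cells (2.5 × 10^4/well) transfected with plasmids for NP, PB1, PB2, PA plus p0LN-S-Luc firefly and pRL-SV40 Renilla reporters; serially diluted compound added 6 h post-transfection, luciferase read after 30 h by Dual-Glo. Activity = firefly/Renilla ratio; % inhibition normalized to positive and negative controls, curve-fitted; three independent measurements.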"}, "[3]": {"tested_on": "Influenza A virus", "test": "Antiviral activity against influenza A virus Hong Kong/8/1968(H3N2) infected in HEK293T cells assessed as inhibition of viral replicon activity incubated for 30 hrs by dual-Glo luciferase assay", "assay_type": "functional, organism-based", "procedure,_shortened": "as §2"}, "[4]": {"test": "Drug distribution in acidic vesicles intracellular compartments of MDCK cells incubated for 4 hrs by LysoTracker Red DND-99 staining based confocal microscopy", "assay_type": "ADME, cell-based, Canis lupus familiaris", "settings": "dog", "procedure,_shortened": "as §1"}, "[5]": {"test": "Drug distribution in cell membrane of MDCK cells incubated for 0.5 hrs by confocal microscopy", "assay_type": "ADME, cell-based, Canis lupus familiaris", "settings": "dog", "procedure,_shortened": "as §1"}}, "note": "Active and inactive are the calls of the source. The calls are words filed in the database; no cut-off is given here. Where a SMILES comes first, the peptide text is derived from it. [ ]: non-standard residue; d: D form. The star is where a group is joined. Palmitoyl = CCCCCCCCCCCCCCCC(=O)*; X1 = O=[N+]([O-])c1ccc(*)c2onnc12; βAla = NCCC(=O)O"}
{"smiles": "CCCCCCCCCCCCCCCC(=O)NCCCC[C@H](NC(=O)CCNC(=O)[C@H](CCCCN)NC(=O)[C@H](CCCCN)NC(=O)[C@H](CCC(N)=O)NC(=O)[C@@H](NC(=O)[C@H](CCC(=O)O)NC(=O)[C@H](CCC(=O)O)NC(=O)[C@@H](NC(=O)[C@H](CCCCN)NC(=O)[C@H](CCCCN)NC(=O)[C@H](CCC(N)=O)NC(=O)[C@@H](NC(=O)[C@H](CCC(=O)O)NC(=O)[C@H](CCC(=O)O)NC(=O)[C@@H](NC(=O)[C@H](CCCCN)NC(=O)[C@H](CCCCN)NC(=O)[C@H](CCC(N)=O)NC(=O)[C@@H](NC(=O)[C@H](CCC(=O)O)NC(=O)[C@H](CCC(=O)O)NC(=O)[C@@H](NC(=O)[C@H](CCCCN)NC(=O)[C@H](CCCCN)NC(=O)[C@H](CCC(N)=O)NC(=O)[C@@H](NC(=O)[C@H](CCC(=O)O)NC(=O)[C@H](CCC(=O)O)NC(=O)[C@@H](NC(=O)[C@H](CCCCN)NC(=O)[C@H](CCCCN)NC(=O)[C@H](CCC(N)=O)NC(=O)[C@@H](NC(=O)[C@H](CCC(=O)O)NC(=O)[C@H](CCC(=O)O)NC(=O)[C@@H](NC(=O)CCNc1ccc([N+](=O)[O-])c2nnoc12)[C@@H](C)CC)[C@@H](C)CC)[C@@H](C)CC)[C@@H](C)CC)[C@@H](C)CC)[C@@H](C)CC)[C@@H](C)CC)[C@@H](C)CC)[C@@H](C)CC)[C@@H](C)CC)C(N)=O", "note": "({X1-βAla}-IEEIQKKIEEIQKKIEEIQKKIEEIQKKIEEIQKK[βAla]K(Palmitoyl)-NH2)", "values": [{"measurement": "Drug uptake", "setting": "[1]", "result": "Active"}, {"measurement": "inhibition", "setting": "[2]", "result": "Active"}, {"measurement": "inhibition", "setting": "[3]", "result": "Active"}, {"measurement": "Drug uptake", "setting": "[4]", "result": "Active"}, {"measurement": "Drug uptake", "setting": "[5]", "result": "Active"}]}
